Drawing on ChEMBL document CHEMBL3739258, “Click-based synthesis of bromotyrosine alkaloid analogs as potential anti-biofilm leads for SAR studies” (Bioorg Med Chem Lett, 2015), this text covers Activity and EC50 for 24 compounds.

SMILES strings stand for the structures.

Data set [1] relates to Paracoccus sp. Briefly: Antibiofilm activity against Paracoccus sp. 4M6 assessed as microbial adhesion at 200 uM after 15 hrs by Syto61 based-fluorescence analysis relative to control. It is filed as functional. The procedure, abridged: (§1)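 Cells grown in VNSS at 20 °C to stationary phase, centrifuged, and resuspended in sterile artificial seawater to OD600 0.2–0.4. Suspension incubated with compound at 200 µM in triplicate for 15 h at 20 °C. Loose cells removed with three washes in 36 g/L NaCl. Attached cells stained 10 min at room temperature with 40 µmol/L Syto 61, then washed and the stain solubilised. Fluorescence read at ex 615/em 670 nm against untreated adhesion-control wells.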

The subject of data set [2] is Pseudoalteromonas lipolytica. Briefly: Antibiofilm activity against Pseudoalteromonas lipolytica TC8 assessed as microbial adhesion at 200 uM after 15 hrs by Syto61 based-fluorescence analysis relative to control. In kind it is functional. In outline:
as §1

In data set [3] the test system is Pseudoalteromonas ulvae. The data set can be described thus: Antibiofilm activity against Pseudoalteromonas ulvae TC14 assessed as microbial adhesion at 200 uM after 15 hrs by Syto61 based-fluorescence analysis relative to control. In kind it is functional. In outline: as §1
The nature of data set [4]: Toxicity in Pseudoalteromonas ulvae TC14 assessed as growth inhibition at 100 uM after 15 hrs by Syto61 based-fluorescence analysis relative to control.
The nature of data set [5]: Toxicity in Paracoccus sp. 4M6 assessed as effect on viability at 100 uM after 6 hrs by resazurin-staining assay relative to control. The procedure, abridged:
(§2)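 Strains grown in VNSS at 20 °C. Bacterial suspension added to VNSS wells containing compound at 100 µM, triplicate, with solvent and untreated controls. OD600 followed hourly for 6 h. Resazurin was then added and fluorescence read after 2 h. Percent viability was calculated as in the Syto 61 adhesion assay.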
In general terms: Alamar Blue is a resazurin reagent that responds to reducing activity.

Data set [6] in a line: Toxicity in Pseudoalteromonas ulvae TC14 assessed as effect on viability at 100 uM after 6 hrs by resazurin-staining assay relative to control. In outline:
as §2

Data set [7] in a line: Toxicity in Paracoccus sp. 4M6 assessed as growth inhibition at 100 uM after 15 hrs by Syto61 based-fluorescence analysis relative to control.
Data set [8] relates to Pseudoalteromonas ulvae. Briefly: Antibiofilm activity against Pseudoalteromonas ulvae TC14 assessed as reduction in adhesion after 15 hrs by Syto61 based-fluorescence analysis relative to control. It is filed as functional. The conditions noted are these: TC14, 15 h. In outline: (§3)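 Adhesion assay: cells from a 20 °C VNSS stationary-phase culture were resuspended in artificial seawater (OD600 0.2–0.4). They were exposed to a range of compound concentrations in triplicate for 15 h at 20 °C, then washed with 36 g/L NaCl and stained 10 min with 40 µmol/L Syto 61. Fluorescence was read at ex 615/em 670 nm relative to bacteria-only controls. EC50 came from dose-response curve fitting.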

Data set [9] concerns Pseudoalteromonas lipolytica. Briefly: Antibiofilm activity against Pseudoalteromonas lipolytica TC8 assessed as reduction in adhesion after 15 hrs by Syto61 based-fluorescence analysis relative to control. In kind it is functional. The conditions noted are these: TC8, 15 h. The procedure, abridged: as §3
The nature of data set [10]: Toxicity in Pseudoalteromonas lipolytica TC8 assessed as effect on viability at 100 uM after 6 hrs by resazurin-staining assay relative to control. The procedure, abridged:
as §2

The nature of data set [11]: Toxicity in Pseudoalteromonas lipolytica TC8 assessed as growth inhibition at 100 uM after 15 hrs by Syto61 based-fluorescence analysis relative to control.
In data set [12] the test system is Paracoccus sp. The data set can be described thus: Antibiofilm activity against Paracoccus sp. 4M6 assessed as reduction in adhesion after 15 hrs by Syto61 based-fluorescence analysis relative to control. In kind it is functional. Particulars: Paracoccus sp. (in: a-proteobacteria), 4M6, 15 h. In outline: as §3

For `COc1ccc(Cn2cc(C(=O)NCCc3cnc[nH]3)nn2)cc1Br`, the Activity in data set [1], in data set [2] and in data set [3] was above 75% in each case.

For `COc1ccc(CCn2cc(C(=O)NCCc3cc(Br)c(O)c(Br)c3)nn2)cc1Br`, the Activity in data set [1] is reported as 28.8%; in data set [4] it was “Toxic”; in data set [5], “Non-toxic”; in data set [6], “Non-toxic”; in data set [7], “Non-toxic”; in data set [2], 29.7%. In addition, the figures for the Activity result in [10], in data set [11] and in data set [3] were “Non-toxic”, “Non-toxic” and 5.9%, respectively. Besides, the values for the EC50 in data set [8], in data set [9] and in data set [12] were 8.8 µM, 67.8 µM and 40.7 µM, respectively.

As for `O=C(NCCc1cnc[nH]1)c1cn(CCc2ccc(O)c(Br)c2)nn1`, the Activity in data set [1], in data set [2] and in data set [3] was above 75% each time.

Consider `COc1ccc(CCn2cc(C(=O)NCCc3ccc(O)cc3)nn2)cc1Br`, for which the Activity in data set [1] is 28.2%; in [5], “Non-toxic”; in [6] it was “Non-toxic”; in data set [7] it was “Non-toxic”; in data set [2], 35%; in data set [10], “Non-toxic”. Further, the Activity result in [11] is “Non-toxic”; in data set [3] it was 18.7%. Besides, the figures for the half-maximal effective concentration (EC50) in data set [8], in data set [9] and in data set [12] were 32.6 µM, 104 µM and 72.9 µM, respectively.

As to `O=C(NCCc1cc(Br)c(O)c(Br)c1)c1cn(CCc2cc(Br)c(O)c(Br)c2)nn1`, the Activity in data set [1] is reported as 38.7%; in data set [5] it was “Non-toxic”; in data set [6], “Non-toxic”; in data set [7], “Non-toxic”; in data set [2] it was 40.32%; in data set [10] it was “Non-toxic”. Besides, the Activity result in data set [11] is listed as “Non-toxic”; in data set [3], 29.3%. The values for the EC50 in data set [8], in data set [9] and in data set [12] were 26.6 µM, 96 µM and 83.2 µM, respectively.

For the compound `COc1ccc(CCn2cc(C(=O)NCCNC(=N)N)nn2)cc1Br.O=C(O)C(F)(F)F`, the Activity in data set [1], in [2] and in [3] was above 75% in each case.

As to `O=C(NCCc1ccc(O)cc1)c1cn(CCc2ccc(O)cc2)nn1`, the Activity in data set [1] is 44.5%; in data set [5] it was “Non-toxic”; in [6], “Non-toxic”; in data set [7] it was “Non-toxic”; in data set [2], 43%; in [10], “Non-toxic”. For the same compound, the results for the Activity entry in data set [11] and in [3] were “Non-toxic” and 16%, respectively. In addition, the EC50 (commonly the concentration giving half of the maximal effect) in data set [8] is 72.9 µM; in data set [9] it was 170 µM; in data set [12] it was 196 µM.

Take `COc1ccc(CCn2cc(C(=O)NCCc3cnc[nH]3)nn2)cc1Br`: the Activity in [1], in data set [2] and in data set [3] was above 75% in each case.

With `COc1ccc(CCn2cc(C(=O)NCCN)nn2)cc1Br.O=C(O)C(F)(F)F`, the Activity in data set [1], in data set [2] and in data set [3] was above 75% throughout.

`COc1ccc(Cn2cc(C(=O)NCCCCNC(=N)N)nn2)cc1Br.O=C(O)C(F)(F)F`: the Activity in [1], in data set [2] and in data set [3] was above 75% throughout.

With `COc1ccc(CCn2cc(C(=O)NCCCCNC(=N)N)nn2)cc1Br.O=C(O)C(F)(F)F`, the Activity in [1], in [2] and in [3] was above 75% each time.

Turning to `COc1ccc(CCn2cc(C(=O)NCCCCN)nn2)cc1Br.O=C(O)C(F)(F)F`, the Activity in [1], in data set [2] and in data set [3] was above 75% each time.

For the compound `COc1ccc(CCn2cc(C(=O)NCCCN)nn2)cc1Br.O=C(O)C(F)(F)F`, the Activity in [1], in data set [2] and in data set [3] was above 75% in each case.

Turning to `COc1ccc(Cn2cc(C(=O)NCCc3cc(Br)c(O)c(Br)c3)nn2)cc1Br`, the Activity is 37.9% in [1]; “Non-toxic” in data set [5]; “Non-toxic” in data set [6]; “Non-toxic” in data set [7]; 40% in [2]; “Non-toxic” in data set [10]. The Activity result is reported as “Non-toxic” in data set [11] and 23.3% in data set [3]. In addition, the EC50 was 40.2 µM in data set [8], 124 µM in data set [9] and 84 µM in data set [12].

For the compound `COc1ccc(Cn2cc(C(=O)NCCN)nn2)cc1Br.O=C(O)C(F)(F)F`, the Activity in data set [1], in data set [2] and in [3] was above 75% throughout.

Take `COc1ccc(Cn2cc(C(=O)NCCCN)nn2)cc1Br.O=C(O)C(F)(F)F`: the Activity in data set [1], in data set [2] and in data set [3] was above 75% each time.

Take `COc1ccc(CCn2cc(C(=O)NCCCNC(=N)N)nn2)cc1Br.O=C(O)C(F)(F)F`: the Activity in data set [1], in [2] and in data set [3] was above 75% each time.

On to `COc1ccc(Cn2cc(C(=O)NCCNC(=N)N)nn2)cc1Br.O=C(O)C(F)(F)F`, for which the Activity in [1], in data set [2] and in data set [3] was above 75% in each case.

`COc1ccc(Cn2cc(C(=O)NCCc3ccc(O)cc3)nn2)cc1Br`: the Activity in data set [1] is 31.2%; in [5] it was “Non-toxic”; in data set [6] it was “Non-toxic”; in data set [7], “Non-toxic”; in data set [2] it was 38.3%; in data set [10], “Non-toxic”. Further, the results for the Activity entry in data set [11] and in data set [3] were “Non-toxic” and 20.7%, respectively. In addition, the concentration for a half-maximal effect (EC50) stood at 40 µM in data set [8], 134 µM in data set [9] and 97.3 µM in [12].

Consider `O=C(NCCc1cnc[nH]1)c1cn(CCc2ccc(O)cc2)nn1`, for which the Activity in [1], in [2] and in [3] was above 75% throughout.

Regarding `COc1ccc(Cn2cc(C(=O)NCCCCN)nn2)cc1Br.O=C(O)C(F)(F)F`, the Activity in [1], in [2] and in data set [3] was above 75% throughout.

`COc1ccc(Cn2cc(C(=O)NCCCNC(=N)N)nn2)cc1Br.O=C(O)C(F)(F)F`: the Activity in data set [1], in data set [2] and in data set [3] was above 75% in each case.

For the compound `O=C(NCCc1ccc(O)cc1)c1cn(CCc2ccc(O)c(Br)c2)nn1`, the Activity is reported as 43.4% in data set [1]; “Non-toxic” in [5]; “Non-toxic” in data set [6]; “Non-toxic” in [7]; 35% in data set [2]; “Non-toxic” in data set [10]. For the same compound, the Activity entry in data set [11] was “Non-toxic”; in data set [3], 31.4%. For the same compound, the concentration giving a half-maximal response (EC50) was determined as 69.3 µM in [8], 113 µM in data set [9] and 156 µM in data set [12].

With `CC1(C)S[C@@H]2[C@H](NC(=O)[C@H](N)c3ccccc3)C(=O)N2[C@H]1C(=O)O` [AMPICILLIN], the Activity is reported as 33.9% in [1]; “Toxic” in data set [5]; “Toxic” in data set [6]; “Toxic” in data set [7]; 8.9% in data set [2]; “Toxic” in [10]. For the same compound, the Activity result in data set [11] was “Toxic”; in data set [3] it was 4.9%. Also, the EC50 in data set [8] was 9.3 µM; in data set [9] it was 17.9 µM; in data set [12] it was 144 µM.
